Bioassay records (PubChem BioAssay)
In the library only some 1.9% were active in any assay of this set; here they are far more common.
proCasp7 act – procaspase-7 activators, primary screen, counter-screen for procaspase-3 activator project, biochemical, absorbance, HTS, human; recombinant procaspase-7, Ac-DEVD-pNA absorbance 405 nm; D23A/D198A/D206A triple mutant, cannot self-cleave; scale: DMSO 0, 5 µM enzyme 100; activation, % at 8.5 µM; hit rate 0.093% among 330,000; AID 463210, 2010;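 active means percent activation above the screen-wide mean plus 3 SD, cut at about 25% in these data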
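Assay system – Uncleavable procaspase-7 mutant enzyme · Quantity – 2 µM procaspase-7 mutant as dispensed · Times – 1 h preincubation, 2 h reaction · Dosing – single nominal 8.5 µM compound dose, 0.8% DMSO final · Buffer or medium – Zinc-free 50 mM HEPES buffer, pH 7.4, with NaCl and Triton X-100 · Detection – Epi-absorbance of released pNA at 405 nm, two timepoints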
Arrestin-AP2 inh – inhibitors of beta-arrestin/AP2 binding, primary screen, biochemical, GPCR trafficking, flow cytometry | beta-arrestin 1 C-terminal peptide binding to AP2 beta2-adaptin appendage (human) | FITC-arrestin peptide / GST-AP2 beads; AP2 beta2 appendage carries R879A mutation | inhibition, % at 10 µM | hit rate 0.31% among 340,000;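 active means inhibition above a set limit, near 3 SD of compounds lacking own fluorescence, cut at about 54% in these data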;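 further: plate controls were DMSO wells for no effect and 5 µM unlabelled arrestin peptide for full effect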
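system = GST-tagged AP2 beta2-adaptin appendage (R879A) on 4 µm glutathione beads | reagent = FITC-labelled arrestin peptide probe, 50 nM final | schedule = compound with beads 12 min RT, then probe 1 h RT | signal = HyperCyt-sampled flow cytometry, FL1 channel, ex 488/em 535 nm | read-out = percent response from loss of bead-bound FITC fluorescence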
procasp3 activ – activators of human procaspase-3 D3A mutant, primary screen, biochemical, absorbance, PC-3 D3A mutant, single concentration; AID 463141, 2010; activation, % at 8.5 µM; hit rate 0.11% among 330,000; Caspase-3 (Homo sapiens), P42574; recombinant procaspase-3 D3A, Ac-DEVD-pNA absorbance 405 nm;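 active means activation above the mean of all tested compounds plus 3 SD, cut at about 21% in these data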;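 further: 0% = DMSO alone and 100% = DMSO wells spiked with extra 5 µM PC-3 D3A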
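Assay system – Procaspase-3 D3A mutant · Benchmarks – DMSO low control, extra-enzyme high control · Technique – 405 nm absorbance of p-nitroaniline, reads at 0 and 120 min · Doses – 8.5 µM nominal · Measure – % activation between DMSO and enzyme-spiked controls · Also added – Ac-DEVD-pNA chromogenic peptide substrate · Schedule – 1 h compound preincubation, 2 h substrate hydrolysis at 25 °C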
PLCg1 inh – PLC-gamma1 enzyme inhibitors, primary screen, biochemical, fluorescence, purified enzyme. 1-phosphatidylinositol 4,5-bisphosphate phosphodiesterase gamma-1 (Homo sapiens), P19174. fluorogenic substrate. inhibition, % at 12.2 µM. hit rate 0.84% among 370,000. AID 720700, 2013; in the data active means inhibition above about 9.5%
HGIII-sPLA2 inh – human group III sPLA2 inhibitors, primary screen, biochemical, QFRET, BODIPY PC-A2 liposome substrate. Group 3 secretory phospholipase A2 (Homo sapiens), Q9NZ20. QFRET BODIPY PC-A2 liposome hydrolysis, fluorescence. inhibition, % at 12.2 µM. hit rate 0.56% among 370,000;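 active means inhibition above mean plus 3 SD of compounds lying within the high and low control bounds, cut at about 19% in these data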;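 further: 0% = median of test compound wells and 100% = no enzyme DMSO wells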
Target sequence (Q9NZ20 whole entry, looked up): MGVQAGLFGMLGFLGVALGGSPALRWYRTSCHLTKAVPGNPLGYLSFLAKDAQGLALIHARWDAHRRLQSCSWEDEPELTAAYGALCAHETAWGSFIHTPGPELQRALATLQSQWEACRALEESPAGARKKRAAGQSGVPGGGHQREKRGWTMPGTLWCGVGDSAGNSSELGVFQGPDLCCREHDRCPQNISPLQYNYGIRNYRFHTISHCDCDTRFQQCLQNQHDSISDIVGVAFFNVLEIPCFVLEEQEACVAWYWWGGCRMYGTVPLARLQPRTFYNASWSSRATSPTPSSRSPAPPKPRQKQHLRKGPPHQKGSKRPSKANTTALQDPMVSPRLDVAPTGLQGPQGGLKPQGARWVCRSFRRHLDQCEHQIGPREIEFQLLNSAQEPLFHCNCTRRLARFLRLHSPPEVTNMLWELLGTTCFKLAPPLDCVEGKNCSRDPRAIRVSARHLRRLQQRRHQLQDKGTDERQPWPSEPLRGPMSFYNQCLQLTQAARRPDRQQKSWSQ
PLCb3 inh – human PLC-beta3 inhibitors, primary screen, biochemical, fluorescence | Purified PLC-beta3, fluorogenic substrate | hit rate 0.18% among 370,000 | 1-phosphatidylinositol 4,5-bisphosphate phosphodiesterase beta-3 (Homo sapiens), Q01970 | inhibition, % at 12.2 µM | AID 720704, 2013;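 further: 0% = median of compound wells on plate and 100% = full blocker control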
PLCg1 ctr – PLC-gamma1 enzyme inhibitors, counter-screen for PLC-beta3 inhibitor project, biochemical, fluorescence | hit rate 3.1% among 3,300 | purified PLC-gamma1, fluorogenic substrate | inhibition, % at 12.3 µM | shares compounds with PLCg1 inh | AID 743258, 2014; in the data active means inhibition above about 9.5%
PLCbeta3 conf – PLC-beta3 inhibitor confirmation, biochemical, fluorescence, purified enzyme | fluorogenic substrate fluorescence | hit rate 1% among 3,300 | inhibition, % at 12.3 µM | shares compounds with PLCg1 inh | AID 743261, 2014
hGIII sPLA2 conf – human group III sPLA2 inhibitors, confirmation, biochemical, QFRET, triplicate | shares compounds with HGIII-sPLA2 inh | recombinant hGIII-sPLA2, BODIPY PC-A2 QFRET fluorescence | inhibition, % at 12.2 µM | hit rate 34% among 2,000;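 active means mean inhibition across triplicates above the hit cutoff set in the earlier primary screen, cut at about 19% in these data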;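 further: 0% = enzyme with DMSO and 100% = DMSO wells lacking enzyme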
535nm interf – 535nm fluorescence optical interference, confirmation, artefact control for HGIII-sPLA2 inhibitor project, biochemical, QFRET. shares compounds with HGIII-sPLA2 inh. BODIPY FL product fluorescence interference. inhibition, % at 12.2 µM. hit rate 8.5% among 2,000. AID 743282, 2014;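 active means average inhibition above the solvent-only control mean plus 3 SD, cut at about 6% in these data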;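 further: 0% = DMSO with substrate plus product and 100% = DMSO with substrate alone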
535nm interf DR – 535nm fluorescence optical interference, dose response, artefact control for HGIII-sPLA2 inhibitor project, biochemical, QFRET. shares compounds with HGIII-sPLA2 inh. BODIPY FL product fluorescence interference, cell-free. IC50, µM. 240 tested, under 10 active. AID 743455, 2014;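 active means IC50 at or below 10 µM; inactive means IC50 above 10 µM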
* hit, by the source's call; / = no result given. Unless noted, no stated cut-off is given here; in the data, active means inhibition above about 11%; inactive means the rest.

SMILES	proCasp7 act	Arrestin-AP2 inh	procasp3 activ	PLCg1 inh	HGIII-sPLA2 inh	PLCb3 inh	PLCg1 ctr	PLCbeta3 conf	others
CCOc1cc(N2CCOCC2)c(OCC)cc1NC(=O)c1ccc(S(C)(=O)=O)cc1	6	-19	0	0	1	-6	/	/
CCN(CC)C(=O)CC[C@@H]1CC[C@]2(CCCN(Cc3ccc(Cl)cc3)C2)O1	/	/	/	-2	1	5	/	/
CCSC1=C(C#N)C2(CCCCC2)C(C#N)C(=O)N1 (stereo not given)	11	-9	-6	13*	0	2	-6	-5
CN(Cc1ccccc1)C(=O)c1cccc(NC(=O)Cc2ccc(NC(=O)C3CCCN(C(=O)c4ccccc4)C3)cc2)c1 (stereo not given)	/	-3	/	12*	-23	5	-3	0
CC1Oc2ccccc2N(CC(=O)Nc2ccc3c(c2)OCCO3)C1=O (stereo not given)	6	-1	0	11*	0	9	-4	1
O=c1c(Cl)c(NCC2CCCO2)cnn1C12CC3CC(CC(C3)C1)C2 (stereo not given)	13	6	-15	12*	15	-1	-7	-2
COC(=O)[C@]12C[C@H](CC(=O)N3CCSCC3)C(=O)N(CCc3ccc(OC)c(OC)c3)C1=C[C@H](C1CCCC1)O[C@@H]2C	/	/	/	0	4	1	/	/
CC(N)c1csc(Nc2ncccn2)n1 (stereo not given)	/	/	/	1	4	2	/	/
Cn1c(=O)c2c(ncn2CCC(=O)N/N=C/c2ccncc2)n(C)c1=O	2	3	-4	3	1	-4	/	/
COCCNC(=S)N/N=C(\C)c1ccc(O)cc1	-9	-2	10	-2	13	-2	/	/
COc1cc(S(=O)(=O)N2CCOCC2)ccc1NC(=O)c1cc2c(s1)CCC2	12	-2	2	-3	-8	-7	/	/
COc1ncc(-c2cc(C(C)=O)c3n(c2=O)CCC3)c(OC)n1	/	/	/	1	-4	-1	/	/
CC[C@H](CCCc1ccccc1OC)CCS(=O)(=O)N(C)C	/	/	/	-4	0	-5	/	/
COc1ccc(C2C(C#N)=C(N)Nc3onc(C(C)(C)C)c32)c(OC)c1 (stereo not given)	10	19	-5	6	2	11*	-3	-1
Cc1cccc(CS(=O)(=O)Cc2ccc(C(=O)O)o2)c1	-1	4	2	11*	15	3	-6	0
